In ChEMBL document CHEMBL3102692 (Bioorg Med Chem Lett, 2014):
Active and inactive are the calls of the source. No cut-off for these calls is given here.

Assays:
Beta-secretase 1 [1] = target: T1, Beta-secretase 1 (Homo sapiens, UniProt P56817); assay: Inhibition of recombinant BACE1 (unknown origin) at 0.67 mM
Beta-secretase 1 [2] = target: T1, Beta-secretase 1; assay: Inhibition of recombinant BACE1 (unknown origin)
Beta-secretase 1 [3] = target: T1, Beta-secretase 1; assay: Non-competitive inhibition of recombinant BACE1 (unknown origin) by Lineweaver-Burk plot analysis
Beta-secretase 1 [4] = target: T1, Beta-secretase 1; assay: Inhibition of recombinant BACE1 (unknown origin) at 1.3 mM
In short: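 Recombinant BACE1 was incubated with a synthetic dodecapeptide substrate carrying the Swedish-type BACE1 cleavage sequence, in 40 mM AcONa buffer (pH 4.0) with 10% glycerol, 10 mM DTT and 4 M NaCl. The reaction mixture was analysed by reversed-phase C18 HPLC using a 10–40% MeCN gradient over 30 min in aq 0.1% TFA. Inhibition was read from the decrease of the substrate.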

T1 sequence (P56817 whole entry): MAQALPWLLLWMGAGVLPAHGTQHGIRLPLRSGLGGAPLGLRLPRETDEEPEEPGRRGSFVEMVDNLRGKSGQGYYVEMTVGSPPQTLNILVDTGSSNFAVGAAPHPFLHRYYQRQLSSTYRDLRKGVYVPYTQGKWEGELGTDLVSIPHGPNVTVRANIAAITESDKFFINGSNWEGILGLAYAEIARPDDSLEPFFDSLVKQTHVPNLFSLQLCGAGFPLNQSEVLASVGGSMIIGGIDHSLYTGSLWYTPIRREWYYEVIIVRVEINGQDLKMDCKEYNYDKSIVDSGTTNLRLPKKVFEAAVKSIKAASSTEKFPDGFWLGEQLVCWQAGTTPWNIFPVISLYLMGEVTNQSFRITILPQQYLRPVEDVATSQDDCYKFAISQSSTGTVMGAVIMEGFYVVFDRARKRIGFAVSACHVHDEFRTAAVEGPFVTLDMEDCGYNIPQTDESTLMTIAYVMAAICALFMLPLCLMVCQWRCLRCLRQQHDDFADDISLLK

| Structure (SMILES) | inhibition (Beta-secretase 1 [1]) [%] | other results |
| --- | --- | --- |
| O=C(/C=C(O)/C=C/c1cccc(O)c1)/C=C/c1cccc(O)c1 | 33 |  |
| O=C(/C=C(O)/C=C/c1cccc([N+](=O)[O-])c1)/C=C/c1ccc(O)c(O)c1 | 18 | IC50 (Beta-secretase 1 [2]): 1.8 mM |
| O=C(/C=C(O)/C=C/c1ccccc1O)/C=C/c1ccc(O)c(O)c1 | 100 | inhibition (Beta-secretase 1 [3]): Active; IC50 (Beta-secretase 1 [2]): 0.25 mM |
| COCCOCOc1ccc(/C=C/C(=O)/C=C(O)/C=C/c2ccc(OCOCCOC)c(OC)c2)cc1OC |  | inhibition (Beta-secretase 1 [4]): 19% |
| O=C(/C=C(O)/C=C/c1c[nH]c2ccccc12)/C=C/c1ccc(O)c(O)c1 | 71 | IC50 (Beta-secretase 1 [2]): 0.45 mM |
| COc1ccc(/C=C/C(=O)/C(=C(O)/C=C/c2ccc(OC)c(OC)c2)C(C)C)cc1OC | 4 |  |
| COCCOCOc1ccc(/C=C/C(=O)/C=C(O)/C=C/c2ccc(O)c(OC)c2)cc1OC |  | inhibition (Beta-secretase 1 [4]): 17% |
| COc1cc(/C=C/C(=O)/C=C(O)/C=C/c2ccc(Br)cc2)ccc1O | 5 |  |
| COCCOCOc1ccc(CCC(=O)CC(O)CCc2ccc(OCOCCOC)c(OC)c2)cc1OC (stereo unspecified) |  | inhibition (Beta-secretase 1 [4]): 15% |
| COCCOCOC(=C\C(=O)/C=C/c1ccc(OCOCCOC)c(OC)c1)/C=C/c1ccc(OCOCCOC)c(OC)c1 |  | inhibition (Beta-secretase 1 [4]): 36% |
| COc1ccccc1/C=C/C(O)=C/C(=O)/C=C/c1ccc(O)c(O)c1 | 47 | IC50 (Beta-secretase 1 [2]): 1.4 mM |
| COc1cc(CCC(=O)/C=C(\O)CCc2ccc(O)c(OC)c2)ccc1O |  | inhibition (Beta-secretase 1 [4]): 7% |
| O=C(/C=C(O)/C=C/c1ccccc1)/C=C/c1ccccc1 | 1 |  |
| COc1cc(/C=C/C(=O)/C(=C(O)/C=C/c2ccc(O)c(OC)c2)C(C)C)ccc1O | 6 |  |
| COc1cc(/C=C/C(O)=C/C(=O)/C=C/c2ccc(O[Si](C)(C)C(C)(C)C)c(OC)c2)ccc1O |  | inhibition (Beta-secretase 1 [4]): 22% |
| O=C(/C=C(O)/C=C/c1ccc(O)c(O)c1)/C=C/c1ccc(O)c(O)c1 | 25 | IC50 (Beta-secretase 1 [2]): 2.2 mM |
| COCCOCOc1ccc(CCC(=O)/C=C(\O)CCc2ccc(OCOCCOC)c(OC)c2)cc1OC |  | inhibition (Beta-secretase 1 [4]): 17% |
| O=C(/C=C(O)/C=C/c1ccc[nH]1)/C=C/c1ccc(O)c(O)c1 | 30 |  |
| COc1cc(CCC(=O)CC(O)CCc2ccc(O)c(OC)c2)ccc1O (stereo unspecified) |  | inhibition (Beta-secretase 1 [4]): 7% |

Now from value to molecule, other results behind:

| inhibition (Beta-secretase 1 [1]) [%] | Structure (SMILES) | other results |
| --- | --- | --- |
| 21 | O=C(/C=C(O)/C=C/c1cccnc1)/C=C/c1ccc(O)c(O)c1 |  |
| 1 | COc1ccc(CCC(=O)C(C(C)C)C(O)CCc2ccc(OC)c(OC)c2)cc1OC (stereo unspecified) |  |
| 21 | N#Cc1cccc(/C=C/C(O)=C/C(=O)/C=C/c2ccc(O)c(O)c2)c1 |  |
| 26 | O=C(/C=C(O)/C=C/c1ccccc1)/C=C/c1ccc(O)c(O)c1 |  |
| 5 | COc1ccc(CCCC(C(=O)CCc2ccc(OC)c(OC)c2)C(C)C)cc1OC (stereo unspecified) |  |
| 9 | COc1ccc(CCC(O)C(C(C)C)C(O)CCc2ccc(OC)c(OC)c2)cc1OC (stereo unspecified) |  |
| 35 | COc1cc(/C=C/C(O)=C/C(=O)/C=C/c2ccc(O)cc2)ccc1O [DEMETHOXYCURCUMIN] | IC50 (Beta-secretase 1 [2]): 1.6 mM |
| 18 | O=C(/C=C(O)/C=C/c1ccc(O)cc1)/C=C/c1ccc(O)c(O)c1 |  |
| 0 | COc1ccc(/C=C/C(=O)/C=C(O)/C=C/c2ccc(OC)c(OC)c2)cc1OC |  |
| 7 | COCOc1ccc(/C=C/C(=O)/C=C(O)/C=C/c2ccc(OCOC)c(OC)c2)cc1OC |  |
